System: MS2 coat protein
Test: apparent Kd, MS2 coat protein; higher = weaker binding; RNA-MaP array; FMN 200 µM where present
Summary of the method: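 Designs were transcribed by stalled E. coli RNA polymerase on Illumina sequencing-chip clusters. They were titrated with SNAP-549-labelled MS2 coat protein from 0.7 or 1.5 nM, doubling to 3 µM, in 100 mM Tris-HCl pH 7.5, 80 mM KCl, 4 mM MgCl2, BSA, DTT, yeast tRNA and Tween-20, without and then with constant ligand. The apparent Kd is the median of filtered per-cluster fits after normalisation of green signal to red-channel RNA signal and control-cluster median Fmax.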

[1] = designed as: ON switch for flavin mononucleotide, no ligand
[2] = ligand present: flavin mononucleotide, designed as: ON switch for flavin mononucleotide
[3] = designed as: OFF switch for flavin mononucleotide, no ligand
[4] = ligand present: flavin mononucleotide, designed as: OFF switch for flavin mononucleotide

Row | Sequence | apparent Kd [1] | apparent Kd [2] | apparent Kd [3] | apparent Kd [4]
1 | GGUACCAUCACAGGAUAUGCUUUUCUUUGGGAAGCAGAAGGGUGUAACAUGAGGAUCACCCAUGUGGUGCCAGGGCGCGAGCCC | 205 nM | 15.4 nM |  | 
2 | GGUACGCAUGUAGGAUAUCGAGCUCAAAGAGCUCGAGAAGGACAUGAGGAUCACCCAUGUCCUCACAGACAGUGAGGGCGUACC |  |  | 18 nM | 26.5 nM
3 | GGUACUAUCACAGGAUAUGCUUUCCUUUGGGAAGCAGAAGGGUGUAACAUGAGGAUCACCCAUGUGGUGCCAGGGCGCGAGCCC | 137 nM | 16.7 nM |  | 
4 | GGUACUCAAAGAGUACCAAUACGAACAUGAGGAUCACCCAUGUAGGAUAUGCUACUCAAAGAGUAGCAGAAGGACAUGUGUCUA |  |  | 29.6 nM | 160 nM
5 | GGUACUCAAAGAGUACCAAUACGAACAUGAGGAUCACCCAUGUAGGAUAUGCUACUCAAAGAGUAGCAGAAGGACGUGUACCUU |  |  | 24.7 nM | 54 nM
6 | GGUAGAAACAUUAACAUGAGGAUCACCCAUGUCAAAAGAAAUGAGGAUAUCGUCUACAAUGUAUAUGAGAAGGCAUGGUCUGCC | 20.2 nM | 14.6 nM |  | 
7 | GGUAUACUGCAGGAUAUUAGCUGAGAUAUCCGCUGAGAAGGGCAGACAUGAGGAUCACCCAUGUACCGAGUAGU |  |  | 31.9 nM | 18.8 nM
8 | GGUCAGGGUGUGAGGAUAUUUACCUAUCACAGUGUGAAGAAGGCACAUGAGGAUCACCCAUGUUAACUGCGGGC |  |  | 51.7 nM | 76.7 nM
9 | GGUCCAACAUGAGGAUAUAGCACCUUAUUGGUGCUAGAAGGCGUGUCGGUAGACAUGAGGAUCACCCAUGUAAUACAUUGGACC | 218 nM | 28.5 nM |  | 
10 | GGUCCACAUGAGGAUCACCCAUGUUAGGAUAUCUCCUGCCUCCUAAAUGGAAGCAGACAGAGAAGGAACAUCAA |  |  | 21.9 nM | 84.4 nM
11 | GGUCCACAUGAGGAUCACCCAUGUUAGGAUAUCUCGUCCGAGCAGUUAUGGGCCGGGCAGAGAAGGAAUGUGAA |  |  | 30.3 nM | 26.6 nM
12 | GGUCCAUCAUGAGGAUAUGGCACCUUAUUGGUGCCAGAAGGCAUGUCUAUAGACAUGAGGAUCACCCAUGUAAUAAAGUGGACC | 922 nM | 49.3 nM |  | 
13 | GGUCCAUCAUGAGGAUAUGGCACCUUAUUGGUGCCAGAAGGCAUGUCUUUAGACAUGAGGAUCACCCAUGUAAUAAAUUGGACC | 1150 nM | 76.5 nM |  | 
14 | GGUCCGCACUAGAAGGGUGACAUGAGGAUCACCCAUGUGCACUUCCGCUCUUAGCGGAAAGUGCCACAGGAUAUAGUGUGGAUU | 80.6 nM | 20.3 nM |  | 
15 | GGUCGUCACAUUUACAUGAGGAUCACCCAUGUCGAAAGACAUGAGGAUAUGCAUCCUAAUUGGAUGCAGAAGGCAUGGACGACC | 445 nM | 249 nM |  | 
16 | GGUCUGACAUAAGGAUAUGCUCAGGAAUACUGAGCAGAAGGUAUGUGAAAACAUGAGGAUCACCCAUGUGAUCAAUACAGACCA | 18 nM | 20.9 nM |  | 
17 | GGUCUUCAAGUCAGGAUAUCGUCUAAUCGAUCUAACGAGAAGGGACAUGAGGAUCACCCAUGUCGUCUCAUCAG |  |  | 19.1 nM | 28.5 nM
18 | GGUGCACGCACAGGAUAUCCGGCGACGCUCGUCGGAGAAGGGUGACAUGAGGAUCACCCAUGUACGUGCAACUCAGUUUGAGAG | 35.7 nM | 28.1 nM |  | 
19 | GGUGCAUGUGAGAAGGCGAUCAUGAAACAUGAUCGAGGAUAUCAUGUAAACAUGAGGAUCACCCAUGUAUGGGAAAAGUGCACC | 97.9 nM | 10.1 nM |  | 
20 | GGUGCCAUGUAGAAGGCAGAUCUGAUUCAGAUCUGAGGAUAUACAUGAGGAUCACCCAUGUAAGGGCACCGCACGAGAGUGCAA |  |  | 6.56 nM | 10.2 nM
21 | GGUGCGAUGUAGAAGGCAGAUCUGAUUCAGAUCUGAGGAUAUACAUGAGGAUCACCCAUGUAAAGGCACCGCACGAGAGUGCAA |  |  | 7.12 nM | 11.3 nM
22 | GGUGCGUAUGUGAGGAUAUGCUGGUCCUUGGAUCAGCAGAAGGCACAUGAGGAUCACCCAUGUGGUGUCGUGCC |  |  | 114 nM | 20.8 nM
23 | GGUGCGUAUGUGAGGAUAUGCUGGUCCUUGGAUCGGCAGAAGGCACAUGAGGAUCACCCAUGUGGUGUCGUACC |  |  | 339 nM | 24.4 nM
